What was measured:
[1] = molecular target: T1, 5-hydroxytryptamine receptor 1A (Homo sapiens, UniProt P08908); assay: Displacement of [3H]8-OH-DPAT from human 5-HT1A receptor expressed in HEK293 cells; assay type: cell-based
T1 sequence (P08908 whole entry): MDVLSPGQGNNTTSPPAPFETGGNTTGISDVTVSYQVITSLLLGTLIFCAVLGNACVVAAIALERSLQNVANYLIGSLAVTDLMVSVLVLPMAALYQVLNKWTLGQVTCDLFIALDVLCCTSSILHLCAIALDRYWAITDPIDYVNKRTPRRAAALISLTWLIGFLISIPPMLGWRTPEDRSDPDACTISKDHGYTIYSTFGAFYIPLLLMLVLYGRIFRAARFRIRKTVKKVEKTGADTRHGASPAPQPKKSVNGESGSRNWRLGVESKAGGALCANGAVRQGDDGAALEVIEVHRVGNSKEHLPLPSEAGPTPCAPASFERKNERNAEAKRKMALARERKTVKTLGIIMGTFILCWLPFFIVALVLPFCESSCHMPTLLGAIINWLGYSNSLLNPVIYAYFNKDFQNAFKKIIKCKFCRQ

[2] = molecular target: Sodium-dependent serotonin transporter (Rattus norvegicus, UniProt P31652); assay: Displacement of [3H]paroxetine from SERT in rat cortical membranes after 6 mins by liquid scintillation counting; assay type: cell membranes
Chain of Sodium-dependent serotonin transporter (P31652 whole entry): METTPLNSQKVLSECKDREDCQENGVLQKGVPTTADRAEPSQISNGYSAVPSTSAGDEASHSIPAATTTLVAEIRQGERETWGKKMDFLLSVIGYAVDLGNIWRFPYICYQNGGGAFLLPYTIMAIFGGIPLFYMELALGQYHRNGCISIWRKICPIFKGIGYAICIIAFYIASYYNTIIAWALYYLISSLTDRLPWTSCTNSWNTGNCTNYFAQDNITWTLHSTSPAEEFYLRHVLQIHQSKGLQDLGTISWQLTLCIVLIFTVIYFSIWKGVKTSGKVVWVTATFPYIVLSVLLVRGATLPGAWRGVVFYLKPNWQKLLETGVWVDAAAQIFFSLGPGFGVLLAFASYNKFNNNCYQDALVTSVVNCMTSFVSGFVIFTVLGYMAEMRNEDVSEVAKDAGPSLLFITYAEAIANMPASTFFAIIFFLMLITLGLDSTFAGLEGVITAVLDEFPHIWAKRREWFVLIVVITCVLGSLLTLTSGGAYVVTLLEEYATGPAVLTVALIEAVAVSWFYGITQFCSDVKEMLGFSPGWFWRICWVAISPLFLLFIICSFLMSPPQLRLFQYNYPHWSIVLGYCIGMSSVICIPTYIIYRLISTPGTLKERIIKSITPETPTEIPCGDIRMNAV
Procedure, shortened: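 Rat cortical membranes (0.35 mg original wet weight) incubated with 0.2 nM [3H]paroxetine and test compound at 10^-11–10^-4 M in 50 mM Tris–HCl pH 7.7 with 150 mM NaCl, 5 mM KCl, 1.0 ml, 6 min at 25 °C; stopped by rapid filtration through polyethyleneimine-soaked GF/B filters, ice-cold buffer washes.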

SMILES | IC50 [1] [nM] | IC50 [2] [nM]
COc1ccc2[nH]cc(CCCN3CCN(CCCc4c[nH]c5ccccc45)CC3)c2c1 | 4500 | 43
c1ccc2c(CCCN3CCN(CCCc4c[nH]c5ccccc45)CC3)c[nH]c2c1 | 2700 | 37
Fc1ccc2[nH]cc(CCCN3CCN(CCCc4c[nH]c5ccc(F)cc45)CC3)c2c1 | 5700 | 13
COc1ccc2[nH]cc(CCCN3CCN(CCCc4c[nH]c5ccc(OC)cc45)CC3)c2c1 | 599 | 98
Brc1ccc2[nH]cc(CCCN3CCN(CCCc4c[nH]c5ccccc45)CC3)c2c1 | 15 | 137

Further compounds by falling IC50 [1], results first:

IC50 [1] [nM] | IC50 [2] [nM] | SMILES
7200 | 14 | COc1ccc2[nH]cc(CCCN3CCN(CCCc4c[nH]c5ccc(F)cc45)CC3)c2c1
4900 | 61 | Fc1ccc2[nH]cc(CCCN3CCN(CCCc4c[nH]c5ccc(Br)cc45)CC3)c2c1
1200 | 87 | Brc1ccc2[nH]cc(CCCN3CCN(CCCc4c[nH]c5ccc(Br)cc45)CC3)c2c1
128 | 39 | COc1ccc2[nH]cc(CCCN3CCN(CCCc4c[nH]c5ccc(Br)cc45)CC3)c2c1
16 | 26 | Fc1ccc2[nH]cc(CCCN3CCN(CCCc4c[nH]c5ccccc45)CC3)c2c1

Source: ChEMBL document CHEMBL3091306, “Synthesis, docking and pharmacological evaluation of novel homo- and hetero-bis 3-piperazinylpropylindole derivatives at SERT and 5-HT1A receptor” (Bioorg Med Chem, 2013)
